The test system of test [1] is Hepatitis B virus. Nature of the test: Antiviral activity against hepatitis B virus infected in human HepG2.2.15 cells assessed as HBsAg secretion at 5 uM incubated for 9 days by ELISA (reference value: 8.41+/- 0.54 ng/ml). It is filed as functional.
The subject of another test is HepG2. Nature of the test: Antiproliferative activity against human HepG2 cells assessed as inhibition of cell growth incubated for 24 hrs by MTT assay. It is filed as functional, cell-based. Conditions: HepG2, 24 h. Summed up:
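HepG2 cells exposed to a range of concentrations for the stated times, then inhibition rate measured by MTT.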
In general terms: Tetrazolium assays rely on reduction of a dye to a coloured formazan, in cell work by metabolically active cells.

Test [2] has as its system Hepatitis B virus. Nature of the test: Antiviral activity against hepatitis B virus infected in human HepG2.2.15 cells assessed as reduction in HBeAg secretion at 5 uM incubated for 9 days by ELISA (reference value: 25.13 +/- 1.93 ng/ml). It is filed as functional.
In test [3] the test system is Hepatitis B virus. Nature of the test: Antiviral activity against hepatitis B virus infected in human HepG2.2.15 cells assessed as reduction in HBV DNA level incubated for 9 days by real time-PCR analysis. The format is functional, organism-based.
Test [4] has as its target T1, Hepatic sodium/bile acid cotransporter (Homo sapiens, UniProt Q14973).
T1 sequence (Q14973 whole entry): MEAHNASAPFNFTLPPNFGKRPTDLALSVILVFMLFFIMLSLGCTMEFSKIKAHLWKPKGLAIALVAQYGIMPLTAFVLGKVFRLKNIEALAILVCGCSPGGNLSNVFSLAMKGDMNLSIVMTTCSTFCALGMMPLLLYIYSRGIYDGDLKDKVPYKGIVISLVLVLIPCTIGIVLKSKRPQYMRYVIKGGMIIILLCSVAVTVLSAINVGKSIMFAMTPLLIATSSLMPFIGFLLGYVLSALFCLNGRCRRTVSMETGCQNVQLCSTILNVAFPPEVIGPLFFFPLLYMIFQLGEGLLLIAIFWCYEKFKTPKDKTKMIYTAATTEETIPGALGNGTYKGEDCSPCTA
Nature of the test: Inhibition of NTCP in human hepatocytes assessed as reduction in Na+-dependent [3H]taurocholate uptake measured at 45s following compound addition by liquid scintillation counting method. The format is cell-based.

Test [5] has as its target T1, Hepatic sodium/bile acid cotransporter. Nature of the test: Inhibition of human recombinant NTCP expressed in CHO cells assessed as reduction in [3H]taurocholate uptake incubated for 2 mins by scintillation counting method. The format is cell-based.
The target is the same in test [6]. Nature of the test: Inhibition of human recombinant NTCP expressed in CHO cells assessed as reduction in [3H]taurocholate uptake preincubated for 1 hr by radioactive scintillation counting method. The format is cell-based.

Calls of active or inactive are those of the source. The rule behind the calls is not given here. A value given as a limit tells only on which side of the number the result lay.

As for `O=C(CNC(=O)c1ccc(-c2ccccc2)cc1)N/N=C/c1ccccc1OCc1ccccc1Cl`, the Activity amounted to 8.31 ng/mL in the test with Hepatitis B virus [1] and 24.88 ng/mL with Hepatitis B virus [2]. Moreover, the IC50 (commonly the concentration at which inhibition is half-maximal) with HepG2 is greater than 50 µM.

`O=C(CNC(=O)c1ccc(F)cc1)N/N=C/c1ccccc1OCc1ccccc1Cl`: the Activity in the test with Hepatitis B virus [1] turned out to be 5.03 ng/mL; in the test with Hepatitis B virus [2], 14.53 ng/mL. Also, the IC50 in the test with HepG2 came to 24.9 µM.

`Cc1ccc(C(=O)NCC(=O)N/N=C/c2ccccc2OCc2ccc(C#N)cc2)cc1`: the Activity with Hepatitis B virus [1] is 8.25 ng/mL; with Hepatitis B virus [2], 25.25 ng/mL. Besides, in the test with HepG2, the IC50 was greater than 50 µM.

With `COc1ccc(/C=N/NC(=O)CNC(=O)c2ccc(C#N)cc2)c(OCc2ccccc2Cl)c1`, the Activity is 8.29 ng/mL with Hepatitis B virus [1] and 25.47 ng/mL in the test on Hepatitis B virus [2]. In the test on HepG2, the IC50 is greater than 50 µM.

With `N#Cc1ccc(C(=O)NCC(=O)N/N=C/c2ccccc2OCc2ccccc2Cl)cc1`, the figures for the Activity with Hepatitis B virus [1] and with Hepatitis B virus [2] were 8.33 ng/mL and 25.22 ng/mL, respectively. Also, the IC50 with HepG2 was greater than 50 µM.

With `Cc1cc(C)cc(OCC(=O)NCCNC(=O)COc2cc(C)cc(C)c2)c1`, the IC50 in the test with HepG2 stood at 53.2 µM.

For the molecule `O=C(CNC(=O)c1cccnc1Cl)N/N=C/c1ccccc1OCc1ccccc1Cl`, the Activity was 4.08 ng/mL in the test with Hepatitis B virus [1] and 12.55 ng/mL in the test on Hepatitis B virus [2]. In addition, the half-maximal inhibitory concentration (IC50) in the test on HepG2 worked out at 16.9 µM.

For the molecule `C[C@H](NC(=O)COc1ccc(S(=O)(=O)N[C@H](C)c2ccccc2)cc1)c1ccccc1`, the IC50 in the test with HepG2 was found to be 35.7 µM.

On to `Cc1ccc(C(=O)NCC(=O)N/N=C/c2ccccc2OCc2ccc(Cl)cc2)cc1`, for which the figures for the Activity in the test on Hepatitis B virus [1] and with Hepatitis B virus [2] were 7.79 ng/mL and 22.99 ng/mL, respectively. Moreover, the IC50 with HepG2 is greater than 50 µM.

As for `O=C(CNC(=O)c1cccnc1Cl)N/N=C/c1cccc(OCc2ccccc2Cl)c1`, the Activity in the test on Hepatitis B virus [1] turned out to be 2.05 ng/mL; in the test on Hepatitis B virus [2], 6.43 ng/mL. The IC50 in the test with HepG2 amounted to 3.1 µM. In addition, the inhibition result with Hepatitis B virus [3] was “Active”.

As to `Cc1ccc(C(=O)NCC(=O)N/N=C/c2ccc(OCc3cc4c(cc3Cl)OCO4)cc2)cc1`, the Activity came to 3.91 ng/mL in the test on Hepatitis B virus [1] and 11.47 ng/mL with Hepatitis B virus [2]. Moreover, the half-inhibitory concentration (IC50) with HepG2 came to 14.9 µM.

For the molecule `O=C1CC(c2ccccc2)CC(=O)C1=CNCCN1CCN(C(=O)Cc2ccccc2)CC1` (configuration not stated), the IC50 in the test on HepG2 was 70.2 µM.

`Cc1cccc(CSCCNC(=O)CN(c2cccc(C(F)(F)F)c2)S(C)(=O)=O)c1`: the IC50 in the test with HepG2 was 23.4 µM.

For the molecule `CCN(CC)c1ccc(/C=N/NC(=O)CNC(=O)c2ccc(C)cc2)c(OCc2ccccc2Cl)c1`, the Activity in the test on Hepatitis B virus [1] was 8.37 ng/mL; in the test on Hepatitis B virus [2], 24.55 ng/mL. Further, in the test on HepG2, the IC50 was greater than 50 µM.

For `Cc1ccc(C(=O)NCC(=O)N/N=C/c2ccccc2OCc2ccccc2Cl)cc1`, the Activity in the test with Hepatitis B virus [1] came to 3.95 ng/mL; in the test with Hepatitis B virus [2], 15.01 ng/mL. The IC50 in the test with HepG2 turned out to be 13.4 µM.

As to `O=C(CNC(=O)c1cccnc1Cl)N/N=C/c1ccccc1OCc1cc2c(cc1Cl)OCO2`, the figures for the Activity in the test on Hepatitis B virus [1] and with Hepatitis B virus [2] were 8.39 ng/mL and 25.47 ng/mL, respectively. For the same molecule, the half-inhibitory concentration (IC50) in the test with HepG2 was greater than 50 µM.

Regarding `O=C(COc1ccc(Cl)cc1)NCc1ccc(CNC(=O)COc2ccc(Cl)cc2)cc1`, in the test on HepG2, the IC50 was 26.4 µM.

Take `O=C(CNC(=O)c1ccc(F)cc1)N/N=C/c1ccccc1OCc1cc2c(cc1Cl)OCO2`: the Activity in the test with Hepatitis B virus [1] was determined as 3.98 ng/mL; with Hepatitis B virus [2], 11.84 ng/mL. Further, the IC50 with HepG2 was determined as 17.1 µM.

Consider `COc1ccccc1Oc1c(NS(=O)(=O)c2ccc(C(C)(C)C)cc2)nc(-c2ncccn2)nc1OCCO` [BOSENTAN], for which the IC50 in test [4] is 30 µM.

For `O=C(CNC(=O)c1ccc(-c2ccccc2)cc1)N/N=C/c1ccc(OCc2cc3c(cc2Cl)OCO3)cc1`, the Activity was determined as 7.66 ng/mL in the test on Hepatitis B virus [1] and 23.8 ng/mL in the test with Hepatitis B virus [2]. Further, the IC50 in the test on HepG2 is greater than 50 µM.

As to `CCN(CC)c1ccc(/C=N/NC(=O)CNC(=O)c2ccc(C#N)cc2)c(OCc2ccccc2Cl)c1`, the Activity in the test with Hepatitis B virus [1] was 8.17 ng/mL; in the test with Hepatitis B virus [2], 24.86 ng/mL. The IC50 in the test on HepG2 was greater than 50 µM.

As to `O=C(CNC(=O)c1cccnc1)N/N=C/c1ccc(OCc2cc3c(cc2Cl)OCO3)cc1`, the figures for the Activity with Hepatitis B virus [1] and in the test with Hepatitis B virus [2] were 3.71 ng/mL and 11.45 ng/mL, respectively. Besides, the IC50 in the test with HepG2 turned out to be 10.1 µM.

As for `O=C(CNC(=O)c1ccc(-c2ccccc2)cc1)N/N=C/c1ccccc1OCc1cc2c(cc1Cl)OCO2`, the Activity stood at 7.72 ng/mL in the test on Hepatitis B virus [1] and 24.07 ng/mL in the test with Hepatitis B virus [2]. Further, the IC50 in the test with HepG2 is greater than 50 µM.

With `COc1ccc(/C=N/NC(=O)CNC(=O)c2ccc(F)cc2)c(OCc2ccccc2Cl)c1`, the Activity was 4.23 ng/mL in the test with Hepatitis B virus [1] and 13.07 ng/mL in the test on Hepatitis B virus [2]. Further, the IC50 in the test with HepG2 was 15.7 µM.

Take `Cc1ccccc1OCC(=O)N/N=C/c1cccc(OCc2ccccc2)c1`: the IC50 with HepG2 amounted to 18.6 µM.

For `Cc1ccc(C(=O)NCC(=O)N/N=C/c2ccc(OCc3ccccc3Cl)cc2)cc1`, the Activity in the test on Hepatitis B virus [1] turned out to be 4.83 ng/mL; in the test on Hepatitis B virus [2], 14.29 ng/mL. Also, the IC50 in the test on HepG2 turned out to be 28.1 µM.

Take `Cc1ccc(C(=O)NCC(=O)N/N=C/c2cccc(OCc3ccccc3Cl)c2)cc1`: the Activity in the test on Hepatitis B virus [1] was 5.74 ng/mL; in the test on Hepatitis B virus [2] it was 18.09 ng/mL. Further, the IC50 in the test on HepG2 stood at 47.5 µM.

On to `O=C(CNC(=O)c1cccnc1Cl)N/N=C/c1ccc(OCc2ccccc2Cl)cc1`, for which the results for the Activity in the test with Hepatitis B virus [1] and with Hepatitis B virus [2] were 2.48 ng/mL and 7.36 ng/mL, respectively. Besides, the IC50 in the test with HepG2 is 4.7 µM. In the test on Hepatitis B virus [3], the inhibition entry is “Active”.

Take `COc1ccc(/C=N/NC(=O)CNC(=O)c2ccc(C)cc2)c(OCc2ccccc2Cl)c1`: the Activity with Hepatitis B virus [1] worked out at 7.94 ng/mL; in the test with Hepatitis B virus [2], 23.53 ng/mL. The IC50 in the test with HepG2 was greater than 50 µM.

Consider `COc1ccc(COc2ccccc2/C=N/NC(=O)CNC(=O)c2ccc(C)cc2)cc1`, for which the Activity with Hepatitis B virus [1] turned out to be 7.66 ng/mL; in the test with Hepatitis B virus [2], 23.04 ng/mL. Also, the IC50 with HepG2 is greater than 50 µM.

Turning to `CC(C)n1c(/C=C/C(O)CC(O)CC(=O)O)c(-c2ccc(F)cc2)c2ccccc21` (configuration not stated) [FLUVASTATIN], the IC50 in test [5] was 40 µM.

As to `CCN(CC)c1ccc(/C=N/NC(=O)CNC(=O)c2ccc(F)cc2)c(OCc2ccccc2Cl)c1`, the figures for the Activity in the test on Hepatitis B virus [1] and with Hepatitis B virus [2] were 8.04 ng/mL and 24.34 ng/mL, respectively. In addition, the IC50 in the test with HepG2 was greater than 50 µM.

With `C[C@]1(C(=O)NCCOc2ccc(C3CCCCC3)cc2)CO[C@@H](c2ccccc2)OC1`, the IC50 in the test on HepG2 stood at 32.9 µM.

As for `C[C@H](Cn1cnc2c(N)ncnc21)OCP(=O)(O)O` [TENOFOVIR ANHYDROUS], the Activity came to 1.72 ng/mL with Hepatitis B virus [1] and 5.6 ng/mL in the test on Hepatitis B virus [2].

As for `Cc1sc(NC(=O)CCn2cnc3ccccc3c2=O)nc1-c1ccc(Cl)cc1`, the IC50 with HepG2 turned out to be 25.4 µM.

With `CCCNS(=O)(=O)Nc1ncnc(OCCOc2ncc(Br)cn2)c1-c1ccc(Br)cc1`, the IC50 in test [6] came out at 10 µM.
